Twelve molecules from ChEMBL document CHEMBL2146402, “Cytotoxic lignans from fruits of Cleistanthus indochinensis: synthesis of cleistantoxin derivatives” (J Nat Prod, 2012) can be followed below.

Structures are written as SMILES. Active and inactive are the calls of the source. The rule behind the calls is not given here.

What all share (type): functional, cell-based
Test [1] concerns KB. Description: Cytotoxicity against human KB cells at 100 ug/mL after 72 hrs by neutral red assay.
Test [2] concerns KB. Description: Cytotoxicity against human KB cells after 72 hrs by neutral red assay. A digest of the protocol:
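KB human nasopharynx carcinoma cells grown in D-MEM with 10% fetal calf serum, 2 mM L-glutamine, penicillin G, streptomycin and gentamicin. Seeded at 3 × 10³ cells/mL and exposed to compounds (stocks in DMSO/H₂O 1:9) for 72 h at 37 °C in air/CO₂ 95:5. Living cells stained with neutral red, OD read at 540 nm. IC50 is the concentration reducing growth to 50% of control. Taxotere reference.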

Another test relates to HT-29. Nature of the test: Cytotoxicity against human HT-29 cells.
The nature of test [3]: Cytotoxicity against human MCF7/R cells. The note with it: MCF7R.
The next test deals with MCF7. Description: Cytotoxicity against human MCF7 cells.

On to `COc1c2c(cc3c1[C@H]1C(=O)OC[C@H]1[C@H](C(=O)N(Cc1ccccc1)Cc1ccccc1)[C@@H]3c1ccc3c(c1)OCO3)OCO2`, for which the result in the test on KB [1] was inactive.

For `COc1c2c(cc3c1[C@H]1C(=O)OC[C@H]1[C@H](C(=O)NCc1ccco1)[C@@H]3c1ccc3c(c1)OCO3)OCO2`, the result with KB [1] was inactive.

For the molecule `COc1c2c(cc3c1[C@H]1C(=O)OC[C@H]1[C@H](C(=O)NC1CCCC1)[C@@H]3c1ccc3c(c1)OCO3)OCO2`, in the test on KB [1], the result was inactive.

As for `COc1c2c(cc3c1[C@@H]1OC(=O)[C@H]([C@@H]3c3ccc4c(c3)OCO4)[C@@H]1CO)OCO2` [NEOCLEISTANTOXIN], it took 1400 nM to reach half-maximal inhibition with KB [2] (IC50).

As to `COc1c2c(cc3c1[C@H]1C(=O)OC[C@H]1[C@H](C(=O)n1ccnc1)[C@@H]3c1ccc3c(c1)OCO3)OCO2`, the result in the test on KB [1] was inactive.

On to `COc1c2c(cc3c1[C@H]1C(=O)OC[C@H]1[C@H](C(=O)NCc1ccc(Cl)c(Cl)c1)[C@@H]3c1ccc3c(c1)OCO3)OCO2`, for which the result in the test with KB [1] was inactive.

The molecule `COc1c2c(cc3c1[C@@H](C#N)[C@H]1COC(=O)[C@@H]1[C@@H]3c1ccc3c(c1)OCO3)OCO2` showed an IC50 in the test on KB [2] of 1.2 µg/mL.

For the molecule `COc1c2c(cc3c1[C@H](O)[C@H]1COC(=O)[C@@H]1[C@@H]3c1ccc3c(c1)OCO3)OCO2` [CLEISTANTOXIN], the IC50 in the test on HT-29 stood at 35 nM; in the test on KB [2], 22 nM; in test [3], 14 nM; with MCF7 it was 36 nM.

`COc1c2c(cc3c1[C@H]1C(=O)OC[C@H]1[C@H](C(=O)NC1CCCCCC1)[C@@H]3c1ccc3c(c1)OCO3)OCO2` showed an IC50 in the test on KB [2] of 26 µg/mL.

Regarding `COc1c2c(cc3c1[C@H]1C(=O)OC[C@H]1[C@H](C(=O)O)[C@@H]3c1ccc3c(c1)OCO3)OCO2`, the outcome in the test with KB [1] was inactive.

For the molecule `COc1c2c(cc3c1[C@H]1C(=O)OC[C@H]1[C@H](C(=O)NCc1ccc(F)cc1)[C@@H]3c1ccc3c(c1)OCO3)OCO2`, in the test on KB [1], the result was inactive.

With `COc1c2c(cc3c1[C@H]1C(=O)OC[C@H]1[C@H](C(=O)N1CCCCC1)[C@@H]3c1ccc3c(c1)OCO3)OCO2`, in the test with KB [2], the IC50 was determined as 42 µg/mL.
